In PMC4348351 (Pest management science, 2014):

Tests used:
[1] = test system: Ae. aegypti; test: Topical toxicity bioassay, Ae. aegypti; format: in vivo, Aedes aegypti; conditions: adult females, 24 hour mortality
How it was run: (§1)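 Adult mosquitoes were chilled on ice for 3 min, then 200 nL of test compound in 95% ethanol was applied to the abdomen by handheld microapplicator. Five doses, ten insects each, repeated three times, with an ethanol-only negative control. Insects were held under netting with free access to sugar water.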

[2] = test system: Ostrinia nubilalis AChE (OnAChE); test: AChE inhibition, Ellman assay, OnAChE; format: biochemical; conditions: for SR OnAChE: SR = IC50 of agricultural insect AChE/IC50 of An.gAChE
[3] = test system: Aedes albopictus AChE (Ae.bAChE); test: AChE inhibition, Ellman assay, Ae.bAChE; format: biochemical; conditions: SR = IC50 of mosquito AChE/IC50 of An. gambiae
[4] = test system: Anopheles albimanus AChE (An.aAChE); test: AChE inhibition, Ellman assay, An.aAChE; format: biochemical; conditions: SR = IC50 of mosquito AChE/IC50 of An. gambiae
[5] = test system: Anopheles quadrimaculatus AChE (An.qAChE); test: AChE inhibition, Ellman assay, An.qAChE; format: biochemical; conditions: SR = IC50 of mosquito AChE/IC50 of An. gambiae
[6] = test system: O. nubilalis; test: Topical toxicity bioassay, O. nubilalis; format: in vivo, Ostrinia nubilalis; conditions: for SR (toxicity): Selectivity Ratio = O. nubilalis LD50/An. gambiae LD50; for LD50 (95% CI) O. nubilalis: topical, L2 larvae, 24 hour mortality
How it was run: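 Lepidopteran larvae were ice-chilled for 3 min before 1 μL of test compound in 95% ethanol was applied to the abdomen with a handheld microapplicator. Five doses, ten larvae per dose, done three times, with an ethanol-only negative control. Food substrate was provided in netted containers.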

[7] = test system: Apis mellifera AChE (Ap.mAChE); test: AChE inhibition, Ellman assay, Ap.mAChE; format: biochemical; conditions: for SR Ap.mAChE: SR = IC50 of agricultural insect AChE/IC50 of An.gAChE
[8] = test system: Culex quinquefasciatus AChE (CqAChE); test: AChE inhibition, Ellman assay, CqAChE; format: biochemical; conditions: SR = IC50 of mosquito AChE/IC50 of An. gambiae
[9] = test system: Musca domestica AChE (MdAChE); format: biochemical; conditions: for SR MdAChE: SR = IC50 of agricultural insect AChE/IC50 of An.gAChE
[10] = test system: Cu. quinquefasciatus; test: Topical toxicity bioassay, Cu. quinquefasciatus; format: in vivo, Culex quinquefasciatus; conditions: adult females, 24 hour mortality
How it was run: as §1

[11] = molecular target: Aedes aegypti AChE (Ae.aAChE) (Aedes aegypti, UniProt Q6A2E2); test: AChE inhibition, Ellman assay, Ae.aAChE; format: biochemical; conditions: SR = IC50 of mosquito AChE/IC50 of An. gambiae
[12] = test system: Diaphorina citri AChE (DcAChE); test: AChE inhibition, Ellman assay, DcAChE; format: biochemical; conditions: SR = IC50 of agricultural insect AChE/IC50 of An.gAChE
[13] = molecular target: Drosophila melanogaster AChE (DmAChE) (Drosophila melanogaster, UniProt P07140); test: AChE inhibition, Ellman assay, DmAChE; format: biochemical; conditions: for SR DmAChE: SR = IC50 of agricultural insect AChE/IC50 of An.gAChE
[14] = test system: Plutella xylostella AChE (PxAChE); test: AChE inhibition, Ellman assay, PxAChE; format: biochemical; conditions: for SR PxAChE: SR = IC50 of agricultural insect AChE/IC50 of An.gAChE
[15] = test system: An. gambiae; test: Topical toxicity bioassay, An. gambiae; format: in vivo, Anopheles gambiae; conditions: adult females, 24 hour mortality
How it was run: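 Anopheline adults, chilled on ice for 1 min, received 200 nL of test compound in 95% ethanol on the abdomen via handheld microapplicator. Five doses × ten insects, three repeats, plus an ethanol-only control. Sugar water was freely available under netting.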

[16] = test system: mosquito acetylcholinesterases; test: AChE inhibition, statements across mosquito species; format: biochemical

Compound | LD50 (95% CI) Ae. aegypti [1] | SR OnAChE [2] | SR Ae.bAChE [3] | SR An.aAChE [4] | SR An.qAChE [5] | SR (toxicity) [6] | LD50 (95% CI) O. nubilalis [6] | SR Ap.mAChE [7] | SR CqAChE [8] | SR MdAChE [9] | LD50 (95% CI) Cu. quinquefasciatus [10] | SR Ae.aAChE [11] | SR DcAChE [12] | SR DmAChE [13] | SR PxAChE [14] | LD50 (95% CI) An. gambiae [15] | further results
CNC(=O)Oc1cccc2c1OC(C)(C)O2 [Bendiocarb, bendiocarb] | 1 (0.5–3) aA ng/mg | 2 | 0.8 | 1.0 | 0.8 | 2 | 4 (2–6) aB ng/mg | 0.3 | 1.2 | 0.3 | 2 (1–4) aB ng/mg | 0.7 | 0.5 | 0.2 | 1.3 | 2 (1–4) aA ng/mg | fold more potent than 1, OnAChE ([2]; IC50 ratio versus 1): 8 fold; fold more potent than 5, OnAChE ([2]; IC50 ratio versus 5): 243 fold; fold more toxic than 1, O. nubilalis ([6]; LD50 ratio versus 1): 24 fold; LD50 (95% CI) O. nubilalis ([6]; listed as bendiocarb): 4 ng/mg; fold difference in IC50 versus propoxur, Ap.mAChE ([7]; IC50 ratio versus propoxur): 19 fold; fold more potent than propoxur, MdAChE ([9]; IC50 ratio versus propoxur): 2.6 fold; fold more potent than propoxur, DmAChE ([13]; IC50 ratio versus propoxur): 3.9 fold; fold more potent than 1, PxAChE ([14]; IC50 ratio versus 1): 3 fold; fold more potent than 5, PxAChE ([14]; IC50 ratio, 100 μM value used for 5): 461 fold; SR PxAChE ([14]; listed as bendiocarb): ≤ 7
CNC(=O)Oc1cccc2c1OC(C)(C)C2 [Carbofuran, carbofuran] |  |  | 1.0 | 1.2 | 0.9 |  |  |  | 2.3 |  |  | 0.9 |  |  |  |  | fold more active than bendiocarb, within each mosquito species ([16]; IC50 ratio versus bendiocarb): about 3 fold; fold more potent than propoxur, within each mosquito species ([16]; IC50 ratio versus propoxur): approximately 10 fold
CNC(=O)Oc1ccccc1OC(C)C [Propoxur] | 3 (1–4) aA ng/mg | 15 | 0.8 | 1.1 | 1.0 | 14 | 42 (34–49) cA ng/mg | 2 | 1.1 | 0.3 | 8 (5–11) bA ng/mg | 0.8 | 2 | 0.2 | 7.5 | 3 (2–4) aA ng/mg | SR PxAChE ([14]; listed as propoxur): 7
